# Several values for one entry are separate records, joined by “and”; a condition that tells them apart may be missing. Equal values may be shown once. Positions of bridges follow the written chain, without caps; N, C: chain ends. Non-standard residues stand in square brackets, D forms with d. Residues, ends and D or L forms follow the SMILES beside them. dPhe(4-Cl) = N[C@H](Cc1ccc(Cl)cc1)C(=O)O; dPhe(4-F) = N[C@H](Cc1ccc(F)cc1)C(=O)O; d2Nal = N[C@H](Cc1ccc2ccccc2c1)C(=O)O; d3Pal = N[C@H](Cc1cccnc1)C(=O)O; ΔPro = O=C(O)[C@@H]1C=CCN1; Dap = NC[C@H](N)C(=O)O
# System: Rattus norvegicus
# Test: In vivo antiovulatory assay (AOA) carried out in rats injected sc
# Format: functional
# In short: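 Antiovulatory assay following Corbin and Beattie. Cycling rats injected sc at noon on proestrus with peptide dissolved in saline (200 μL). Dose in micrograms; read-out is the number of rats ovulating out of the total.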
row,Structure (SMILES),Dose
1,CC(=O)NC[C@H](NC(=O)[C@@H](Cc1cccnc1)NC(=O)[C@@H](Cc1ccc(Cl)cc1)NC(=O)[C@@H](Cc1ccc2ccccc2c1)NC(C)=O)C(=O)N[C@@H](CCCN=C(N)N)C(=O)N[C@H](Cc1cccnc1)C(=O)N[C@@H](CC(C)C)C(=O)N[C@@H](CCCN=C(N)N)C(=O)N1CCC[C@H]1C(=O)N[C@@H](CC(N)=O)C(N)=O [listing 1 of 2 here],50 µg
2,CC(C)C[C@@H]1NC(=O)[C@@H](CCCN=C(N)N)NC(=O)[C@H](Cc2ccc(O)cc2)NC(=O)[C@@H](NC(=O)[C@@H](Cc2c[nH]c3ccccc23)NC(=O)[C@@H](Cc2ccc(F)cc2)NC(=O)[C@H](N)Cc2ccc3ccccc3c2)CSSC[C@@H](C(N)=O)NC(=O)[C@@H]2CCCN2C(=O)[C@H](CCCN=C(N)N)NC1=O,50 µg and 100 µg
3,CC(=O)N[C@H](Cc1ccc2ccccc2c1)C(=O)N[C@H](Cc1ccc(Cl)cc1)C(=O)N[C@H](Cc1cccnc1)C(=O)N[C@@H](CO)C(=O)N[C@@H](CCCNC(=N)N)C(=O)N[C@H](Cc1cccnc1)C(=O)N[C@@H](CC(C)C)C(=O)N[C@@H](CCCNC(=N)N)C(=O)N1CCC[C@H]1C(=O)N[C@H](C)C(N)=O (Ac-[d2Nal][dPhe(4-Cl)][d3Pal]SR[d3Pal]LRP[dA]-NH2) [listing 1 of 2 here],0.5 µg and 1 µg
4,CC(=O)N[C@H](Cc1ccc2ccccc2c1)C(=O)N[C@H](Cc1ccc(Cl)cc1)C(=O)N[C@H](Cc1cccnc1)C(=O)N[C@H]1CCC(=O)NC[C@@H](C(N)=O)NC(=O)[C@@H]2CCCN2C(=O)[C@H](CCCNC(=N)N)NC(=O)[C@H](CC(C)C)NC(=O)[C@@H](Cc2cccnc2)NC(=O)[C@H](CCCNC(=N)N)NC1=O [listing 1 of 2 here],10 µg and 25 µg
5,CC(=O)N[C@H](Cc1ccc2ccccc2c1)C(=O)N[C@H](Cc1ccc(F)cc1)C(=O)N[C@H](Cc1c[nH]c2ccccc12)C(=O)N[C@H]1CC(=O)NC[C@@H](C(N)=O)NC(=O)[C@@H]2CCCN2C(=O)[C@H](CCCN=C(N)N)NC(=O)[C@H](CC(C)C)NC(=O)[C@@H](CCCN=C(N)N)NC(=O)[C@H](Cc2ccc(O)cc2)NC1=O (Ac-[d2Nal][dPhe(4-F)][dW]DY[dR]LRP[Dap]-NH2; lactam 4-10),1 µg and 2.5 µg

# Molecular target: T1, Gonadotropin-releasing hormone receptor (Rattus norvegicus, UniProt P30969)
# T1 sequence (P30969 whole entry): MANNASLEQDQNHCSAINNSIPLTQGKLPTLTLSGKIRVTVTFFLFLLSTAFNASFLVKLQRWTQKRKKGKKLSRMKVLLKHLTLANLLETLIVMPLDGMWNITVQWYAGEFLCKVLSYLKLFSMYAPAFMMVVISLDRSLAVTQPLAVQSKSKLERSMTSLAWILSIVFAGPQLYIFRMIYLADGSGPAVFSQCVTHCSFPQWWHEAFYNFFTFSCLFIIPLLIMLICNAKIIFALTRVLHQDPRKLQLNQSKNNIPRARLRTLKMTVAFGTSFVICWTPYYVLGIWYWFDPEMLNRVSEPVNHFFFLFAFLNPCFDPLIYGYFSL
# Test: Inhibitory binding constant for Gonadotropin-releasing hormone receptor
row,Structure (SMILES),Kd
1,CC(=O)N[C@H](Cc1ccc2ccccc2c1)C(=O)N[C@H](Cc1ccc(Cl)cc1)C(=O)N[C@H](Cc1cccnc1)C(=O)N[C@@H](CO)C(=O)N[C@@H](CCCNC(=N)N)C(=O)N[C@H](Cc1cccnc1)C(=O)N[C@@H](CC(C)C)C(=O)N[C@@H](CCCNC(=N)N)C(=O)N1CCC[C@H]1C(=O)N[C@H](C)C(N)=O (Ac-[d2Nal][dPhe(4-Cl)][d3Pal]SR[d3Pal]LRP[dA]-NH2) [listing 2 of 2 here],0.24 nM
2,CC(=O)N1CC=C[C@H]1C(=O)N[C@H](Cc1ccc(F)cc1)C(=O)N[C@H](Cc1c[nH]c2ccccc12)C(=O)N[C@@H](CO)C(=O)N[C@@H](Cc1ccc(O)cc1)C(=O)N[C@H](Cc1c[nH]c2ccccc12)C(=O)N[C@@H](CC(C)C)C(=O)N[C@@H](CCCNC(=N)N)C(=O)N1CCC[C@H]1C(=O)NCC(N)=O (Ac-[ΔPro][dPhe(4-F)][dW]SY[dW]LRPG-NH2),0.27 nM
3,CC(=O)NC[C@H](NC(=O)[C@@H](Cc1cccnc1)NC(=O)[C@@H](Cc1ccc(Cl)cc1)NC(=O)[C@@H](Cc1ccc2ccccc2c1)NC(C)=O)C(=O)N[C@@H](CCCN=C(N)N)C(=O)N[C@H](Cc1cccnc1)C(=O)N[C@@H](CC(C)C)C(=O)N[C@@H](CCCN=C(N)N)C(=O)N1CCC[C@H]1C(=O)N[C@@H](CC(N)=O)C(N)=O [listing 2 of 2 here],1 nM

# The remaining lines, values ahead:
row,Kd,Structure (SMILES)
1,0.8 nM,CC(=O)N[C@H](Cc1ccc2ccccc2c1)C(=O)N[C@H](Cc1ccc(Cl)cc1)C(=O)N[C@H](Cc1cccnc1)C(=O)N[C@H]1CSSC[C@@H](C(N)=O)NC(=O)[C@@H]2CCCN2C(=O)[C@H](CCCNC(=N)N)NC(=O)[C@H](CC(C)C)NC(=O)[C@@H](Cc2cccnc2)NC(=O)[C@H](CCCNC(=N)N)NC1=O (Ac-[d2Nal][dPhe(4-Cl)][d3Pal]CR[d3Pal]LRPC-NH2; disulfide 4-10)
2,1.1 nM,CC(=O)N[C@H](Cc1ccc2ccccc2c1)C(=O)N[C@H](Cc1ccc(Cl)cc1)C(=O)N[C@H](Cc1cccnc1)C(=O)N[C@H]1CC(=O)NC[C@@H](C(N)=O)NC(=O)[C@@H]2CCCN2C(=O)[C@H](CCCNC(=N)N)NC(=O)[C@H](CC(C)C)NC(=O)[C@@H](Cc2cccnc2)NC(=O)[C@H](CCCNC(=N)N)NC1=O
3,10 nM,CC(=O)N[C@H](Cc1ccc2ccccc2c1)C(=O)N[C@H](Cc1ccc(F)cc1)C(=O)N[C@H](Cc1c[nH]c2ccccc12)C(=O)N[C@H]1CNC(=O)C[C@@H](C(N)=O)NC(=O)[C@@H]2CCCN2C(=O)[C@H](CCCN=C(N)N)NC(=O)[C@H](CC(C)C)NC(=O)[C@@H](CCCN=C(N)N)NC(=O)[C@H](Cc2ccc(O)cc2)NC1=O
4,6 nM,CC(=O)N[C@H](Cc1ccc2ccccc2c1)C(=O)N[C@H](Cc1ccc(F)cc1)C(=O)N[C@H](Cc1c[nH]c2ccccc12)C(=O)N[C@H]1CSSC[C@@H](C(N)=O)NC(=O)[C@@H]2CCCN2C(=O)[C@H](CCCN=C(N)N)NC(=O)[C@H](CC(C)C)NC(=O)[C@@H](CCCN=C(N)N)NC(=O)[C@H](Cc2ccc(O)cc2)NC1=O
5,1 nM,CC(=O)N[C@H](Cc1ccc2ccccc2c1)C(=O)N[C@H](Cc1ccc(Cl)cc1)C(=O)N[C@H](Cc1cccnc1)C(=O)N[C@H]1CCC(=O)NC[C@@H](C(N)=O)NC(=O)[C@@H]2CCCN2C(=O)[C@H](CCCNC(=N)N)NC(=O)[C@H](CC(C)C)NC(=O)[C@@H](Cc2cccnc2)NC(=O)[C@H](CCCNC(=N)N)NC1=O [listing 2 of 2 here]
6,1.1 nM,CC(=O)N[C@H](Cc1ccc2ccccc2c1)C(=O)N[C@H](Cc1ccc(F)cc1)C(=O)N[C@H](Cc1c[nH]c2ccccc12)C(=O)N[C@H]1CCC(=O)NC[C@@H](C(N)=O)NC(=O)[C@@H]2CCCN2C(=O)[C@H](CCCN=C(N)N)NC(=O)[C@H](CC(C)C)NC(=O)[C@@H](CCCN=C(N)N)NC(=O)[C@H](Cc2ccc(O)cc2)NC1=O
7,> 100 nM,CC(=O)N[C@H](Cc1ccc2ccccc2c1)C(=O)N[C@H](Cc1ccc(F)cc1)C(=O)N[C@H](Cc1c[nH]c2ccccc12)C(=O)N[C@H]1CNC(=O)C[C@@H](C(=O)NCC(N)=O)NC(=O)[C@H](CCCNC(=N)N)NC(=O)[C@H](CC(C)C)NC(=O)[C@@H](CCCNC(=N)N)NC(=O)[C@H](Cc2ccc(O)cc2)NC1=O
8,11 nM,CC(=O)N[C@H](Cc1ccc2ccccc2c1)C(=O)N[C@H](Cc1ccc(Cl)cc1)C(=O)N[C@H](Cc1cccnc1)C(=O)N[C@H]1CC(=O)NCCC[C@@H](C(N)=O)NC(=O)[C@@H]2CCCN2C(=O)[C@H](CCCNC(=N)N)NC(=O)[C@H](CC(C)C)NC(=O)[C@@H](Cc2cccnc2)NC(=O)[C@H](CCCNC(=N)N)NC1=O
9,41 nM,CC(=O)N[C@H](Cc1ccc2ccccc2c1)C(=O)N[C@H](Cc1ccc(F)cc1)C(=O)N[C@H](Cc1c[nH]c2ccccc12)C(=O)N[C@H]1CC(=O)NCCC[C@@H](C(N)=O)NC(=O)[C@@H]2CCCN2C(=O)[C@H](CCCN=C(N)N)NC(=O)[C@H](CC(C)C)NC(=O)[C@@H](CCCN=C(N)N)NC(=O)[C@H](Cc2ccc(O)cc2)NC1=O
10,4.5 nM and 10 nM,CC(=O)N[C@H](Cc1ccc2ccccc2c1)C(=O)N[C@H](Cc1ccc(Cl)cc1)C(=O)N[C@H](Cc1cccnc1)C(=O)N[C@H]1CNC(=O)C[C@@H](C(N)=O)NC(=O)[C@@H]2CCCN2C(=O)[C@H](CCCNC(=N)N)NC(=O)[C@H](CC(C)C)NC(=O)[C@@H](Cc2cccnc2)NC(=O)[C@H](CCCNC(=N)N)NC1=O (Ac-[d2Nal][dPhe(4-Cl)][d3Pal][Dap]R[d3Pal]LRPD-NH2; lactam 4-10)

# System: Rattus norvegicus
# Test: Effect of oral administration of compound (3 mg) on LH secretion by castrated male rats; ng of LH/mL
# Format: functional
# In short: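 Adult Sprague-Dawley male rats, castrated under light ether anesthesia 7-10 days before assay. Peptide dissolved in 2 N HOAc, then diluted in 0.1% BSA-0.04 M phosphate buffer pH 7.4. Given by gavage tube (0.5 mL) under ether. Blood sampled before treatment and 5 h after. Plasma LH in ng/mL, mean ± SEM, five rats per treatment.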
row,Structure (SMILES),Activity
1,CC(=O)NC[C@H](NC(=O)[C@@H](Cc1cccnc1)NC(=O)[C@@H](Cc1ccc(Cl)cc1)NC(=O)[C@@H](Cc1ccc2ccccc2c1)NC(C)=O)C(=O)N[C@@H](CCCN=C(N)N)C(=O)N[C@H](Cc1cccnc1)C(=O)N[C@@H](CC(C)C)C(=O)N[C@@H](CCCN=C(N)N)C(=O)N1CCC[C@H]1C(=O)N[C@@H](CC(N)=O)C(N)=O [listing 1 of 2 here],8.22

# — ChEMBL document CHEMBL1124067, “Design of potent cyclic gonadotropin releasing hormone antagonists” (J Med Chem, 1988)
